From ChEMBL document CHEMBL1806467 (Bioorg Med Chem Lett, 2011)
pIC50: −log10 of the molar value. Converted amounts (≈) assume the structure as drawn. The source made the active and inactive calls. The rule behind the calls is not given here.

Experiments:
[1] = molecular target: Serine/threonine-protein kinase mTOR (Homo sapiens, UniProt P42345); assay: Inhibition of mTOR
[2] = Aqueous solubility of the compound at pH 7.4; format: physicochemical; details: buffer
[3] = Half life in human liver microsomes after 30 mins; format: ADME, Microsome
Outline: (§1)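 Drug incubated with liver microsomes of the stated species (rat, nude mouse, human) for 30 min; half-life of drug determined.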

[4] = Half life in nude mouse liver microsomes after 30 mins; format: ADME, Microsome; outline: as §1
[5] = Half life in rat liver microsomes after 30 mins; format: ADME, Microsome; outline: as §1
MDA-MB-361 = assay: cells; details: Homo sapiens, MDA-MB-361, 72 h
PC-3 = assay: cells; details: Homo sapiens, PC-3, 72 h
Mus musculus [6] = organism: Mus musculus; details: MDA-MB-361, 25 mg/kg
Mus musculus [7] = organism: Mus musculus; details: MDA-MB-361, 25 mg/kg; remark: listed apart in the source
Mus musculus [8] = organism: Mus musculus; details: MDA-MB-361, 25 mg/kg; remark: listed apart in the source
Mus musculus [9] = organism: Mus musculus; details: MDA-MB-361, 25 mg/kg; remark: listed apart in the source
Mus musculus [10] = organism: Mus musculus; details: MDA-MB-361, 25 mg/kg; remark: listed apart in the source
Mus musculus [11] = organism: Mus musculus; details: MDA-MB-361, 10 mg/kg
Mus musculus [12] = organism: Mus musculus; details: MDA-MB-361, 10 mg/kg; remark: listed apart in the source
Mus musculus [13] = organism: Mus musculus; details: MDA-MB-361, 10 mg/kg; remark: listed apart in the source
Mus musculus [14] = organism: Mus musculus; details: MDA-MB-361, 10 mg/kg; remark: listed apart in the source
Mus musculus [15] = organism: Mus musculus; details: MDA-MB-361, 10 mg/kg; remark: listed apart in the source
Mus musculus [16] = assay: In vivo inhibition of PI3K/mTOR in human MDA-MB-361 cells xenografted nude mouse assessed as induction of cleaved poly-adenosine-diphosphate-ribose polymerase at 50 mg/kg, iv after 8 hrs by immunoblotting; format: functional, organism-based; set-up: dose 50 mg/kg
[17] = molecular target: Phosphatidylinositol 4,5-bisphosphate 3-kinase catalytic subunit alpha isoform (Homo sapiens, UniProt P42336); assay: Inhibition of human PI3Kalpha expressed in SF9 insect cells after 2 hrs by fluorescence polarization assay
Sequence of Phosphatidylinositol 4,5-bisphosphate 3-kinase catalytic subunit alpha isoform (P42336 whole entry, canonical isoform): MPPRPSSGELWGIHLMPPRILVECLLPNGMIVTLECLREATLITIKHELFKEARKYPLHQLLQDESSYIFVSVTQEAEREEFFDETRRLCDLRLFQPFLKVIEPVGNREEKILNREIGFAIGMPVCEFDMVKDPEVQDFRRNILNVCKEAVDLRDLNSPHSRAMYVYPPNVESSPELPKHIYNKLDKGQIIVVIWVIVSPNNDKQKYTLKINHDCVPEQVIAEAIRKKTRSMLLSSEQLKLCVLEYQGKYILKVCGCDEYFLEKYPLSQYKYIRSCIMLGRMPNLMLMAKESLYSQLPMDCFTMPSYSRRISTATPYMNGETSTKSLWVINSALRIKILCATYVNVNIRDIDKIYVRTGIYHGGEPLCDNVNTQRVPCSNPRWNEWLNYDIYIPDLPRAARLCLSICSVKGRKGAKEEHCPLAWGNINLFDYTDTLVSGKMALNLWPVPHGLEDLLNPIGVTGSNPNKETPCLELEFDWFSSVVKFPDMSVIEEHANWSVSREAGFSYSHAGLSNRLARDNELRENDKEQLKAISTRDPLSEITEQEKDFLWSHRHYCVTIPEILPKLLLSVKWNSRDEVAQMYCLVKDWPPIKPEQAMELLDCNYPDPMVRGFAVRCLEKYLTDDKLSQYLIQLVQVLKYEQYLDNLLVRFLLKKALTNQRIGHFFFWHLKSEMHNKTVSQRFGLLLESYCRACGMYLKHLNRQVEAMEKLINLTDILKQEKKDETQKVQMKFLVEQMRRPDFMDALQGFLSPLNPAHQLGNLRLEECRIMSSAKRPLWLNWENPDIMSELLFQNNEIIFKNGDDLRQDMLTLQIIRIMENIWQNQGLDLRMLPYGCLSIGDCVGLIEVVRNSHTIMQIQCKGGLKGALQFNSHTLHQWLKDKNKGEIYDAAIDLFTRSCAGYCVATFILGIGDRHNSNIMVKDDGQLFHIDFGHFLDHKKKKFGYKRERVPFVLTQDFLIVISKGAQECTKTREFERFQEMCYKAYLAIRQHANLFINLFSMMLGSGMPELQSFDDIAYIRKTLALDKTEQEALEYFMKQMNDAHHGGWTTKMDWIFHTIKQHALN

| Compound | solubility [2] | half-life [3] | half-life [4] | half-life [5] | pIC50 (MDA-MB-361) | pIC50 (PC-3) | also measured |
| --- | --- | --- | --- | --- | --- | --- | --- |
| CN1C2CCC1CC(Oc1nc(-c3ccc(NC(=O)Nc4ccc(C(N)=O)cc4)cc3)nc(N3CCOCC3)n1)C2 (stereo not drawn) | 62 µg/mL (≈ 111 µM) |  |  | 4 min |  |  |  |
| CN1CCN(C(=O)c2ccc(NC(=O)Nc3ccc(-c4nc(O[C@H]5CCOC5)nc(N5CCOCC5)n4)cc3)cc2)CC1 | 1 µg/mL (≈ 1.7 µM) | 15 min | > 30 min | 20 min |  |  |  |
| CN(C)C1CCN(C(=O)c2ccc(NC(=O)Nc3ccc(-c4nc(N5CCOCC5)nc(N5CCOCC5)n4)cc3)cc2)CC1 [GEDATOLISIB] | 15 µg/mL (≈ 24.4 µM) | > 30 min | > 30 min | > 30 min |  |  | inhibition (Mus musculus [6]): Active; inhibition (Mus musculus [7]): Active; inhibition (Mus musculus [8]): Active; inhibition (Mus musculus [9]): Active; inhibition (Mus musculus [10]): Active; inhibition (Mus musculus [11]): Active; inhibition (Mus musculus [12]): Active; inhibition (Mus musculus [13]): Active; inhibition (Mus musculus [14]): Active; inhibition (Mus musculus [15]): Active |
| CN(C)C1CCN(C(=O)c2ccc(NC(=O)Nc3ccc(-c4nc(O[C@H]5CCOC5)nc(N5CCOCC5)n4)cc3)cc2)CC1 |  | 18 min | > 30 min |  |  |  |  |
| CCn1nnc2c(N3CCOCC3)nc(-c3ccc(NC(=O)Nc4ccc(C(=O)N5CCN(C)CC5)cc4)cc3)nc21 |  | > 30 min | > 30 min |  | 8.10 |  | pIC50 [1]: 8.70; inhibition (Mus musculus [16]): Active |
| CN1CCN(C(=O)c2ccc(NC(=O)Nc3ccc(-c4nc(N5CCOCC5)[nH]c(=O)n4)cc3)cc2)CC1 |  |  |  | > 30 min | < 6.00 | < 6.00 |  |
| COc1nc(-c2ccc(NC(=O)Nc3ccc(C(=O)N4CCNC(C)(C)C4)cc3)cc2)nc(N2CCOCC2)n1 | 61 µg/mL (≈ 112 µM) | > 30 min | > 30 min | 29 min | 7.52 | 6.95 | pIC50 [17]: 8.85; pIC50 [1]: 7.73 |
| CN1CCN(C(=O)c2ccc(NC(=O)Nc3ccc(-c4nc(OC5COC5)nc(N5CCOCC5)n4)cc3)cc2)CC1 | 4 µg/mL (≈ 6.96 µM) |  |  | > 30 min |  |  |  |

More lines, main results first:

| solubility [2] | half-life [3] | half-life [4] | half-life [5] | pIC50 (MDA-MB-361) | pIC50 (PC-3) | Compound | also measured |
| --- | --- | --- | --- | --- | --- | --- | --- |
| 1 µg/mL (≈ 1.62 µM) | > 30 min | > 30 min | 27 min | 8.30 | 7.74 | O=C(Nc1ccc(C(=O)NCCN2CCCCC2)cc1)Nc1ccc(-c2nc(O[C@H]3CCOC3)nc(N3CCOCC3)n2)cc1 | pIC50 [1]: 9.40 |
| 15 µg/mL (≈ 26.7 µM) | > 30 min | 23 min | > 30 min |  |  | CC(C)Oc1nc(-c2ccc(NC(=O)Nc3ccc(C(=O)N(C)CCN(C)C)cc3)cc2)nc(N2CCOCC2)n1 |  |
| 23 µg/mL (≈ 38.2 µM) | > 30 min | > 30 min | 28 min | 8.10 | 7.57 | O=C(Nc1ccc(C(=O)NCCN2CCCC2)cc1)Nc1ccc(-c2nc(O[C@H]3CCOC3)nc(N3CCOCC3)n2)cc1 | pIC50 [1]: 9.52 |
| > 100 µg/mL | > 30 min | > 30 min | 27 min |  |  | CN(C)CCN(C)C(=O)c1ccc(NC(=O)Nc2ccc(-c3nc(O[C@H]4CCOC4)nc(N4CCOCC4)n3)cc2)cc1 | inhibition (Mus musculus [6]): Active; inhibition (Mus musculus [7]): Active; inhibition (Mus musculus [8]): Active; inhibition (Mus musculus [9]): Active; inhibition (Mus musculus [10]): Active |
|  | > 30 min | > 30 min | 17 min |  |  | CC(C)Oc1nc(-c2ccc(NC(=O)Nc3ccc(C(=O)N4CCN(C)CC4)cc3)cc2)nc(N2CCOCC2)n1 |  |
| 3 µg/mL (≈ 5.47 µM) | > 30 min | > 30 min | > 30 min | 7.96 | 7.39 | CC(C)Oc1nc(-c2ccc(NC(=O)Nc3ccc(C(=O)NCCN(C)C)cc3)cc2)nc(N2CCOCC2)n1 | pIC50 [1]: 9.40 |
| > 100 µg/mL | > 30 min | > 30 min | 15 min | 7.82 | 7.47 | COc1nc(-c2ccc(NC(=O)Nc3ccc(C(=O)N(C)CCN(C)C)cc3)cc2)nc(N2CCOCC2)n1 |  |
| > 100 µg/mL | > 30 min | > 30 min | > 30 min | > 7.51 | 7.16 | COc1nc(-c2ccc(NC(=O)Nc3ccc(C(=O)NCCN4CCCCC4)cc3)cc2)nc(N2CCOCC2)n1 |  |
| > 100 µg/mL | > 30 min | > 30 min | > 30 min | 6.96 | 6.43 | CNCCN(C)C(=O)c1ccc(NC(=O)Nc2ccc(-c3nc(OC)nc(N4CCOCC4)n3)cc2)cc1 |  |
| 3 µg/mL (≈ 5.63 µM) | > 30 min | > 30 min | 16 min | 7.46 | 7.04 | COc1nc(-c2ccc(NC(=O)Nc3ccc(C(=O)N4CCN(C)CC4)cc3)cc2)nc(N2CCOCC2)n1 | pIC50 [17]: 8.92 |
| > 100 µg/mL | > 30 min | > 30 min | > 30 min | > 7.51 | 7.15 | COc1nc(-c2ccc(NC(=O)Nc3ccc(C(=O)NCCN(C)C)cc3)cc2)nc(N2CCOCC2)n1 |  |
